Data on 35 compounds can be found in PubChem BioAssay AID822 (SRMLSC, 2007).

Activity calls are given as the source filed them.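 How the source made its calls: active means half-maximal effective dose for blocking growth of human endothelial cells at most 100 µM; inactive means the rest.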

The nature of the test: growth suppression of umbilical vein endothelial cells – cell-based, HUVEC, ATP luminescence, dose response (AID 822).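 Further: cells exposed to compound for 72 h before the ATP read; 100% = median luminescence of untreated cell-only control wells on each plate.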 The settings on record: HUVEC proliferation, viability ATP luminescence; at 20 µM (top of the series). The gist of the method: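 Assay system: HUVEC primary endothelial cells, low passage (≤12) | Doses: 0.039–20 µM, 0.2% DMSO | Incubation: 72 h compound exposure at 37 °C | Detection: CellTiter-Glo ATP luminescence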
For the compound `C=CCn1c(O)c(C2=c3ccccc3=NC2=O)s/c1=N/c1nccs1`, the viability (as a rule, a read-out of living cells in per cent, often relative to untreated cells) was 85.2% (inactive).
With `Cn1c(=O)c2cc(NCc3ccccc3)nnc2n(C)c1=O` the figure was 92.6% (inactive).
As to `Cc1cc(Cl)ccc1OCCCC(N)=O`, the viability is 94% (inactive).
Take `O=C(Cc1sc(-c2ccccc2Cl)nc1-c1ccccc1)Nc1ccc(F)cc1`: the viability was 83.5% (inactive).
In the case of `O=C(Nc1nc(NC(=O)c2ccco2)n(-c2ccccc2)n1)c1ccccc1`, the viability was 84.5% (inactive).
As for `Cc1ccc(NC(=O)c2c(O)c3ccccc3n(C)c2=O)nc1`, the viability was 101% (inactive).
`CC1CCCC(NC(=O)C2CCN(S(=O)(=O)N3CCC4(CC3)OCCO4)CC2)C1C` (stereo not given): the viability is 93.2% (inactive).
With `Cc1ccc(-n2c(Cc3cccs3)nnc2SCC(=O)Nc2ccc(F)c(F)c2)cc1`, the viability was 82.4% (inactive).
As for `CC1(C)CC(NC(=O)c2coc(=O)c(Br)c2)CC(C)(C)N1`, the figure is 81% (inactive); as for `O=C(Oc1ccccc1-c1nnco1)c1ccc(Cl)cc1`, 105% (inactive).
For `CN(CCO)c1cc(Sc2nc3ccccc3s2)c2nonc2c1[N+](=O)[O-]`, the viability was 85.4% (inactive).
As for `Cc1sc2nc(SCC(=O)NCc3ccco3)n(CCc3ccccc3)c(=O)c2c1C`, the viability is 91.5% (inactive).
`Oc1ccc2oc3c(c2c1/C=N/n1cnnc1)CCCC3`: the viability is 88.2% (inactive).
In the case of `CC(C)(C)c1ccc(-c2nnc(SCC(=O)O)n2N)cc1`, the viability was 106% (inactive).
As for `COc1ccc(CCn2c(=S)[nH]c3cc(C(=O)NCc4ccco4)ccc3c2=O)cc1OC`, the figure is 102% (inactive); as for `O=C(Nc1cccnc1)c1ccc(Br)s1`, 90% (inactive); as for `CCCS(=O)(=O)N1CCC(C(=O)N2CCC3(CC2)OCCO3)CC1`, 99.1% (inactive).
`CCn1c(SCC(=O)Nc2cc(C)on2)nc2sc3c(c2c1=O)CCCC3`: the viability is 86.3% (inactive).
With `Cc1ccc(-n2nnnc2SCC(=O)Nc2ccc3c(c2)COC3=O)cc1C` the figure was 91.3% (inactive); with `COc1ccc(-c2nnc(SCCc3ccccc3)n2N)cc1`, 108% (inactive).
In the case of `CN(C)C(=O)CSc1cccc2cccnc12`, the viability was 84.4% (inactive).
For the compound `CCOC(=O)c1ccc(NC(=O)c2c(C)[nH]c(C(=O)OCC)c2C)cc1`, the viability was 96.7% (inactive).
Turning to `CCOc1ccc(NC(=S)Nc2ccc(C)c([N+](=O)[O-])c2)cc1`, the viability was 88.7% (inactive).
Turning to `O=C(Nc1ccc(-c2nc3c(ccc4ccccc43)o2)cc1)c1ccco1`, the viability was 90% (inactive).
In the case of `COc1ccc2cc3cc(C(=O)NCCc4ccc(OC)c(OC)c4)oc3nc2c1`, the viability is 93.3% (inactive).
In the case of `Cc1cc(C(=O)OC(C)C(=O)Nc2cccc(S(=O)(=O)N3CCOCC3)c2)c(C)o1` (stereo not given), the viability was 101% (inactive).
Turning to `Cc1ccc(C(C#N)c2ccc(C(=O)c3ccc(F)cc3)cc2)cc1` (stereo not given), the viability was 84% (inactive).
With `O=C1CC(Sc2nnc(-c3ccccc3O)o2)C(=O)N1c1ccccc1` (stereo not given), the viability was 93% (inactive).
Take `Cn1nnc(NC(=O)CSc2ccc(Cl)cc2)n1`: the viability was 103% (inactive).
As to `O=C(CCSc1ccc(Cl)cc1)N1CCN(c2ncccn2)CC1`, the viability was 94.5% (inactive).
With `Cc1cc(C(=O)Nc2nc3ccc(S(C)(=O)=O)cc3s2)c(C)o1`, the viability is 82.9% (inactive).
As for `Brc1cccc(-c2nnc3sc(CNC4CCCC4)cn23)c1`, the figure is 84% (inactive); as for `O=C(CC1SCCNC1=O)Nc1cc(Cl)cc(Cl)c1` (stereo not given), 96.6% (inactive).
As for `COc1ccc2[nH]cc(C(=O)CN3CCN(C4CCCCC4)CC3)c2c1`, the figure is 85.4% (inactive); as for `Clc1ccc(Cn2cc(/C=N/n3cnnc3)c3ccccc32)c(Cl)c1`, 87.3% (inactive).
